Tests used:
Canis familiaris [1] = assay: Total time in minutes elapsed from the initiation of the change until return to the pretest value of blood pressure in coronary sinus of anesthetized dog at intravenous dosage of 9 mg/kg; format: functional, Canis lupus familiaris
Canis familiaris [2] = assay: Total time in minutes elapsed from the initiation of the change until return to the pretest value of heart rate in coronary sinus of anesthetized dog at intravenous dosage of 9 mg/kg; format: functional, Canis lupus familiaris
Canis familiaris [3] = assay: Total time in minutes elapsed from the initiation of the change until return to the pretest value of oxygen partial pressure in coronary sinus of anesthetized dog at intravenous dosage of 9 mg/kg; format: functional, Canis lupus familiaris
Summary of the method: (§1)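 Open-chest anesthetized dogs given compound by intravenous injection. Coronary sinus PO2 was monitored, and duration was the total time in minutes from the onset of the change until return to the pretest value.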

Canis familiaris [4] = assay: tested for the percent increase in aortic blood pressure (BP) in open chest anesthetized dog at intravenous dosage of 9.00 mg/kg; format: functional, Canis lupus familiaris, Artery
Summary of the method: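 Open-chest anesthetized dogs received intravenous doses. Aortic blood pressure was recorded as the change from control.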

Canis familiaris [5] = assay: tested for percent increase in coronary sinus partial pressure of oxygen (PO2) in open chest anesthetized dog at intravenous dosage of 9.00 mg/kg; format: functional, Canis lupus familiaris
[6] = Lethal dose in mice after intraperitoneal administration; format: toxicity, organism-based; conditions: mouse, in vivo, ip
Summary of the method: (§2)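 Male and female mice, three per dose group, were given the compound by the stated route in increments of 0.5 log doses. The LD50 was estimated as an approximate value.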

[7] = Lethal dose in mice after peroral administration; format: toxicity, organism-based; conditions: mouse, in vivo, po; summary of the method: as §2
Canis familiaris [8] = assay: Total time in minutes elapsed from the initiation of the change until return to the pretest value of blood pressure in coronary sinus of anesthetized dog at intravenous dosage of 1.00 mg/kg; format: functional, Canis lupus familiaris
Canis familiaris [9] = assay: Total time in minutes elapsed from the initiation of the change until return to the pretest value of heart rate in coronary sinus of anesthetized dog at intravenous dosage of 1 mg/kg; format: functional, Canis lupus familiaris
Canis familiaris [10] = assay: Total time in minutes elapsed from the initiation of the change until return to the pretest value of oxygen partial pressure in coronary sinus of anesthetized dog at intravenous dosage of 1 mg/kg; format: functional, Canis lupus familiaris; summary of the method: as §1
Canis familiaris [11] = assay: Tested for percent increase in coronary sinus partial pressure of oxygen (PO2) in open chest anesthetized dog at intravenous dosage of 1.00 mg/kg; format: functional, Canis lupus familiaris
Canis familiaris [12] = assay: Tested for the percent increase in aortic blood pressure (BP) in open chest anesthetized dog at intravenous dosage of 1.00 mg/kg; format: functional, Canis lupus familiaris, Artery
Summary of the method: (§3)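 Open-chest anesthetized dogs, compound given iv at the stated dose. Aortic blood pressure is reported as the change from the control (pre-dose) value. Other set-up follows the group's earlier cardiovascular protocol.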

Canis familiaris [13] = assay: Total time in minutes elapsed from the initiation of the change until return to the pretest value of blood pressure in coronary sinus of anesthetized dog at intravenous dosage of 0.05 mg/kg; format: functional, Canis lupus familiaris
Canis familiaris [14] = assay: Total time in minutes elapsed from the initiation of the change until return to the pretest value of heart rate in coronary sinus of anesthetized dog at intravenous dosage of 0.05 mg/kg; format: functional, Canis lupus familiaris
Canis familiaris [15] = assay: Total time in minutes elapsed from the initiation of the change until return to the pretest value of oxygen partial pressure in coronary sinus of anesthetized dog at intravenous dosage of 0.05 mg/kg; format: functional, Canis lupus familiaris
Canis familiaris [16] = assay: tested for the percent increase in heart rate (HR) in open chest anesthetized dog at intravenous dosage of 0.05 mg/kg; format: functional, Canis lupus familiaris
Canis familiaris [17] = assay: tested for percent increase in coronary sinus partial pressure of oxygen (PO2) in open chest anesthetized dog at intravenous dosage of 0.05 mg/kg; format: functional, Canis lupus familiaris
Canis familiaris [18] = assay: Total time in minutes elapsed from the initiation of the change until return to the pretest value of blood pressure in coronary sinus of anesthetized dog at intravenous dosage of 0.01 mg/kg; format: functional, Canis lupus familiaris
Canis familiaris [19] = assay: Total time in minutes elapsed from the initiation of the change until return to the pretest value of blood pressure in coronary sinus of anesthetized dog at intravenous dosage of 0.10 mg/kg; format: functional, Canis lupus familiaris; conditions: dose 0.1 mg/kg
Summary of the method: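 Open-chest anesthetized dogs were given the compound intravenously. Duration is the total minutes from the start of the change until return to the pretest value. Blood pressure was recorded as change from control.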

Canis familiaris [20] = assay: Total time in minutes elapsed from the initiation of the change until return to the pretest value of heart rate in coronary sinus of anesthetized dog at intravenous dosage of 0.01 mg/kg; format: functional, Canis lupus familiaris
Canis familiaris [21] = assay: Total time in minutes elapsed from the initiation of the change until return to the pretest value of heart rate in coronary sinus of anesthetized dog at intravenous dosage of 0.10 mg/kg; format: functional, Canis lupus familiaris; conditions: dose 0.1 mg/kg
Canis familiaris [22] = assay: Total time in minutes elapsed from the initiation of the change until return to the pretest value of oxygen partial pressure in coronary sinus of anesthetized dog at intravenous dosage of 0.01 mg/kg; format: functional, Canis lupus familiaris
Canis familiaris [23] = assay: Total time in minutes elapsed from the initiation of the change until return to the pretest value of oxygen partial pressure in coronary sinus of anesthetized dog at intravenous dosage of 0.10 mg/kg; format: functional, Canis lupus familiaris; conditions: dose 0.1 mg/kg
Canis familiaris [24] = assay: Tested for percent increase in coronary sinus partial pressure of oxygen (PO2) in open chest anesthetized dog at intravenous dosage of 0.01 mg/kg; format: functional, Canis lupus familiaris
Canis familiaris [25] = assay: tested for the percent increase in heart rate (HR) in open chest anesthetized dog at intravenous dosage of 0.10 mg/kg; format: functional, Canis lupus familiaris; conditions: dose 0.1 mg/kg
Canis familiaris [26] = assay: Tested for the percent increase in coronary sinus partial pressure of oxygen (PO2) in open chest anesthetized dog at intravenous dosage of 0.10 mg/kg; format: functional, Canis lupus familiaris; conditions: dose 0.1 mg/kg
Canis familiaris [27] = assay: Total time in minutes elapsed from the initiation of the change until return to the pretest value of blood pressure in coronary sinus of anesthetized dog at intravenous dosage of 2 mg/kg; format: functional, Canis lupus familiaris
Canis familiaris [28] = assay: Total time in minutes elapsed from the initiation of the change until return to the pretest value of heart rate in coronary sinus of anesthetized dog at intravenous dosage of 2 mg/kg; format: functional, Canis lupus familiaris
Canis familiaris [29] = assay: Total time in minutes elapsed from the initiation of the change until return to the pretest value of oxygen partial pressure in coronary sinus of anesthetized dog at intravenous dosage of 2 mg/kg; format: functional, Canis lupus familiaris; summary of the method: as §1
Canis familiaris [30] = assay: Tested for the percent increase in aortic blood pressure (BP) in open chest anesthetized dog at intravenous dosage of 2.00 mg/kg; format: functional, Canis lupus familiaris, Artery; summary of the method: as §3
Canis familiaris [31] = assay: Tested for percent increase in coronary sinus partial pressure of oxygen (PO2) in open chest anesthetized dog at intravenous dosage of 2.00 mg/kg; format: functional, Canis lupus familiaris

Q: For `Nc1ncnc2c1ncn2C1O[C@H](C(=O)NCC(O)COc2cccc3ccccc23)[C@@H](O)[C@H]1O` (some centres not stated), which Duration (Canis familiaris [1]) is on record?
A: 7 min

Q: What about the Duration (Canis familiaris [2]) of the same compound?
A: 12 min

Q: What about the Duration (Canis familiaris [3]) of the same compound?
A: 18 min

Q: And the BP (Canis familiaris [4])?
A: 8 mmHg

Q: What about the PO2 (Canis familiaris [5]) of the same compound?
A: 152%

Q: And the LD50 [6]?
A: > 300 mg/kg

Q: What about the LD50 [7] of the same compound?
A: > 300 mg/kg

Q: Which Duration (Canis familiaris [8]) does the source give for `CN(C)C(=O)[C@H]1OC(n2cnc3c(N)ncnc32)[C@H](O)[C@@H]1O` (some centres not stated) here?
A: 0 min

Q: What about the Duration (Canis familiaris [9]) of the same compound?
A: 0 min

Q: What about the Duration (Canis familiaris [10]) of the same compound?
A: 0 min

Q: And the PO2 (Canis familiaris [11])?
A: 0%

Q: What about the BP (Canis familiaris [12]) of the same compound?
A: 0%

Q: What about the LD50 [6] of the same compound?
A: 50 mg/kg

Q: And the LD50 [7]?
A: 1000 mg/kg

Q: What does the source list for `Nc1ncnc2c1ncn2C1O[C@H](C(=O)NCC2CC2)[C@@H](O)[C@H]1O` (some centres not stated)?
A: Duration (Canis familiaris [13]): 120 min; Duration (Canis familiaris [14]): 0 min; Duration (Canis familiaris [15]): 120 min; HR (Canis familiaris [16]): 0%; PO2 (Canis familiaris [17]): 47%; LD50 [6]: 20 mg/kg; LD50 [7]: 200 mg/kg

Q: For `NC(=O)[C@H]1OC(n2cnc3c(N)ncnc32)[C@H](O)[C@@H]1O` (some centres not stated), which Duration (Canis familiaris [18]) is on record?
A: 20 min

Q: And the Duration (Canis familiaris [19])?
A: 240 min

Q: What about the Duration (Canis familiaris [20]) of the same compound?
A: 25 min

Q: What about the Duration (Canis familiaris [21]) of the same compound?
A: 240 min

Q: And the Duration (Canis familiaris [22])?
A: 25 min

Q: What about the Duration (Canis familiaris [23]) of the same compound?
A: 240 min

Q: What about the PO2 (Canis familiaris [24]) of the same compound?
A: 79%

Q: And the HR (Canis familiaris [25])?
A: 72%

Q: And the PO2 (Canis familiaris [26])?
A: 41%

Q: And the LD50 [6]?
A: 5 mg/kg

Q: What about the LD50 [7] of the same compound?
A: 50 mg/kg

Q: For `Nc1ncnc2c1ncn2[C@@H]1O[C@H](CO)[C@@H](O)[C@H]1O` [ADENOSINE], which Duration (Canis familiaris [27]) is on record?
A: 2 min

Q: What about the Duration (Canis familiaris [28]) of the same compound?
A: 4 min

Q: And the Duration (Canis familiaris [29])?
A: 2 min

Q: And the BP (Canis familiaris [30])?
A: 60 mmHg

Q: What about the PO2 (Canis familiaris [31]) of the same compound?
A: 200%
